According to the RNAGym collection of RNA variant scans (doi:10.1126/science.aae0568):
This sample holds only a part of the variants without activity.

B1: tRNA (parent)
chain: GUUCCGUUGGCGUAAUGGUAACGCGUCUCCCUCCUAAGGAGAAGACUGCGGGUUCGAGUCCCGUACGGAACG

Variants of: B1
Experiment: yeast fitness relative to wild type (ratio to wild type); higher = fitter; tRNA-Arg(CCU), competitive growth, 37 C, YPD
Method in brief: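 Start and end populations of a pooled competition were compared by 100-nucleotide paired-end sequencing of gene amplicons. The Saccharomyces cerevisiae strains carried tRNA-Arg(CCU) gene variants at the native genomic locus, synthesised with a 3% per-site mutation rate at 69 sites, and competed in YPD at 37°C for 24 hours in six parallel replicates. Darwinian fitness relative to wild type was based on the change in genotype frequencies. Genotypes required ≥ 100 starting reads, and estimates < 0.5 were set to 0.5.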

**Q.** Which yeast fitness does the source give for GUUCCGUUGGCGUAAUGGUAACGCGUCUCCCUCCUAAGGAGGGGAGUGCGGGUUCCAGUCCCGUACGGAACG [A42G A43G C46G G56C] here?
**A.** 0.57

**Q.** Which yeast fitness does the source give for GUUCCGUUGGCGUAAUGGUAACGCGUCUCCCUCCUAAGGAGGUGACUGCGGGUUCGAGUCCCGUACGGAACG [A42G A43U] here?
**A.** 1.03

**Q.** For GUUCCGUUGGCGUAAUGGUAACGCGUCUCCCUCCUAAGGAGGAGGCUGCGGGUUCGAGUCCCGUACGGAACG [A42G A45G], which yeast fitness is on record?
**A.** 0.786

**Q.** With GUUCCGUUGGCGUAAUGGUAACGCGUCUCCCUCCUAAGGAGGAGGCCGCGCGUUCGAGUCCCGUACGGAACG [A42G A45G U47C G51C] as the variant, how does the yeast fitness read?
**A.** ≤ 0.5

**Q.** With GUUCCGUUGGCGUAAUGGUAACGCGUCUCCCUCCUAAGGAGGAGUCUGCGGGUUCGAGUCCCGUACGGAACG [A42G A45U] as the variant, how does the yeast fitness read?
**A.** 0.952

**Q.** Which yeast fitness does the source give for GUUCCGUUGGCGUAAUGGUAACGCGUCUCCCUCCUAAGGAGGAGUCUGCGGGUUCGAGUCCCGCACGGACCG [A42G A45U U64C A70C] here?
**A.** ≤ 0.5

**Q.** For GUUCCGUUGGCGUAAUGGUAACGCGUCUCCCUCCUAAGGAGGAGACUGCGGGUUCGGGUCCCGUACGGAACG [A42G A57G], which yeast fitness is on record?
**A.** 0.768

**Q.** For GUUCCGUUGGCGUAAUGGUAACGCGUCUCCCUCCUAAGGAGGAGACUGCGGGUUCGUGUCCCGUACGGAACG [A42G A57U], which yeast fitness is on record?
**A.** 0.714

**Q.** Which yeast fitness does the source give for GUUCCGUUGGCGUAAUGGUAACGCGUCUCCCUCCUAAGGAGGAGACUGCGGGUUCGAGUCCCGUACGGCACG [A42G A69C] here?
**A.** 0.95

**Q.** Which yeast fitness does the source give for GUUCCGUUGGCGUAAUGGUAACGCGUCUCCCUCCUAAGGAGGAGACUGCGGGUUCGAGUCCCGUACGGAUCG [A42G A70U] here?
**A.** 0.941

**Q.** With GUUCCGUUGGCGUAAUGGUAACGCGUCUCCCUCCUAAGGAGGAGAUUGCGGGUUCGAGUCCCGUACGGAACG [A42G C46U] as the variant, how does the yeast fitness read?
**A.** 0.974

**Q.** For GUUCCGUUGGCGUAAUGGUAACGCGUCUCCCUCCUAAGGAGGAGACUGAGGGUUCGAGUCCCGUACGGAACG [A42G C49A], which yeast fitness is on record?
**A.** 0.782

**Q.** Which yeast fitness does the source give for GUUCCGUUGGCGUAAUGGUAACGCGUCUCCCUCCUAAGGAGGAGACUGGGGGUUCGAGUCCCGUACGGAACG [A42G C49G] here?
**A.** 0.767

**Q.** With GUUCCGUUGGCGUAAUGGUAACGCGUCUCCCUCCUAAGGAGGAGACUGGGGGUCCGAGUCCCCUACGGAACG [A42G C49G U54C G63C] as the variant, how does the yeast fitness read?
**A.** 0.524

**Q.** Which yeast fitness does the source give for GUUCCGUUGGCGUAAUGGUAACGCGUCUCCCUCCUAAGGAGGAGACUGGGGGUCCGAGUCCCCUACGGAUCG [A42G C49G U54C G63C A70U] here?
**A.** 0.547

**Q.** For GUUCCGUUGGCGUAAUGGUAACGCGUCUCCCUCCUAAGGAGGAGACUGUGGGUUCGAGUCCCGUUCGGAACG [A42G C49U A65U], which yeast fitness is on record?
**A.** ≤ 0.5

**Q.** With GUUCCGUUGGCGUAAUGGUAACGCGUCUCCCUCCUAAGGAGGAGACUGUGAGUUCGAGUCCCGUACGGAACG [A42G C49U G51A] as the variant, how does the yeast fitness read?
**A.** 0.535

**Q.** With GUUCCGUUGGCGUAAUGGUAACGCGUCUCCCUCCUAAGGAGGAGACUGUGGGUUCGAGCCUCGUACGGAACG [A42G C49U U59C C61U] as the variant, how does the yeast fitness read?
**A.** ≤ 0.5

**Q.** Which yeast fitness does the source give for GUUCCGUUGGCGUAAUGGUAACGCGUCUCCCUCCUAAGGAGGAGACUGCGGGUUGGAGUCCCGUACGGAACG [A42G C55G] here?
**A.** 0.669

**Q.** For GUUCCGUUGGCGUAAUGGUAACGCGUCUCCCUCCUAAGGAGGAGACUGCGGGUUUGAGUCCCGUCCGGAACG [A42G C55U A65C], which yeast fitness is on record?
**A.** 0.535

**Q.** For GUUCCGUUGGCGUAAUGGUAACGCGUCUCCCUCCUAAGGAGGAGACUGCGGGUUCGAGUGGCGUACGGAACG [A42G C60G C61G], which yeast fitness is on record?
**A.** ≤ 0.5

**Q.** For GUUCCGUUGGCGUAAUGGUAACGCGUCUCCCUCCUAAGGAGGAGACUGCGGGUUCGAGUUCCGUACGGGUCG [A42G C60U A69G A70U], which yeast fitness is on record?
**A.** ≤ 0.5

**Q.** With GUUCCGUUGGCGUAAUGGUAACGCGUCUCCCUCCUAAGGAGGAGACUGCGGGUUCGAGUCACGUACGGAACG [A42G C61A] as the variant, how does the yeast fitness read?
**A.** 0.553

**Q.** Which yeast fitness does the source give for GUUCCGUUGGCGUAAUGGUAACGCGUCUCCCUCCUAAGGAGGAGACUGCGGGUUCGAGUCACGUAAGGAACG [A42G C61A C66A] here?
**A.** ≤ 0.5

**Q.** With GUUCCGUUGGCGUAAUGGUAACGCGUCUCCCUCCUAAGGAGGAGACUGCGGGUUCGAGUCACCUACGGAACG [A42G C61A G63C] as the variant, how does the yeast fitness read?
**A.** ≤ 0.5

**Q.** For GUUCCGUUGGCGUAAUGGUAACGCGUCUCCCUCCUAAGGAGGAGACUGCGGGUUCGAGUCUCGUACGGAACG [A42G C61U], which yeast fitness is on record?
**A.** 0.853

**Q.** For GUUCCGUUGGCGUAAUGGUAACGCGUCUCCCUCCUAAGGAGGAGACUGCGGGUUCGAGUCUCCUACGGAACG [A42G C61U G63C], which yeast fitness is on record?
**A.** ≤ 0.5

**Q.** Which yeast fitness does the source give for GUUCCGUUGGCGUAAUGGUAACGCGUCUCCCUCCUAAGGAGGAGACUGCGGGUUCGAGUCCUGUACGGCACG [A42G C62U A69C] here?
**A.** 0.696

**Q.** Which yeast fitness does the source give for GUUCCGUUGGCGUAAUGGUAACGCGUCUCCCUCCUAAGGAGGAGACUGCGGGUUCGAGUCCCGUAAGGAACG [A42G C66A] here?
**A.** 0.599

**Q.** For GUUCCGUUGGCGUAAUGGUAACGCGUCUCCCUCCUAAGGAGGACACUGCGGGUUCGAGUCCCGUACGGAACG [A42G G44C], which yeast fitness is on record?
**A.** 0.906

**Q.** Which yeast fitness does the source give for GUUCCGUUGGCGUAAUGGUAACGCGUCUCCCUCCUAAGGAGGACACUGUGGGUUCGCGUCCCGUACGGAACG [A42G G44C C49U A57C] here?
**A.** ≤ 0.5

**Q.** For GUUCCGUUGGCGUAAUGGUAACGCGUCUCCCUCCUAAGGAGGACACUGCGGGUUCGAGACCCGUACGGAACG [A42G G44C U59A], which yeast fitness is on record?
**A.** 0.537

**Q.** Which yeast fitness does the source give for GUUCCGUUGGCGUAAUGGUAACGCGUCUCCCUCCUAAGGAGGAGACUACGCGUUCGAGUCCCGUACGGAACG [A42G G48A G51C] here?
**A.** ≤ 0.5

**Q.** With GUUCCGUUGGCGUAAUGGUAACGCGUCUCCCUCCUAAGGAGGAGACUGCGAGUUCGAGUCCCGUACGGAACG [A42G G51A] as the variant, how does the yeast fitness read?
**A.** 0.822

**Q.** Which yeast fitness does the source give for GUUCCGUUGGCGUAAUGGUAACGCGUCUCCCUCCUAAGGAGGAGACUGCGAGUUCGAGUUCCAUACGGAACG [A42G G51A C60U G63A] here?
**A.** ≤ 0.5

**Q.** With GUUCCGUUGGCGUAAUGGUAACGCGUCUCCCUCCUAAGGAGGAGACUGCGCGUUCGAGUCCCGUACGGAACG [A42G G51C] as the variant, how does the yeast fitness read?
**A.** ≤ 0.5

**Q.** Which yeast fitness does the source give for GUUCCGUUGGCGUAAUGGUAACGCGUCUCCCUCCUAAGGAGGAGACUGCGUGUUCGAGUCCCGUACGGACCG [A42G G51U A70C] here?
**A.** ≤ 0.5
